Assay results: ChEMBL document CHEMBL1641472, “Discovery of novel phenylpyridone derivatives as potent and selective MCH1R antagonists” (Bioorg Med Chem, 2011)
pIC50: −log10 of the molar value. One block for each compound: values may come before it. Activity calls are given as the source filed them. The calls are words filed in the database; no cut-off is given here.

What was measured:
[1] = target: T1, Melanin-concentrating hormone receptor 1 (Homo sapiens, UniProt Q99705); assay: Displacement of [125I]MCH from human MCHR1 expressed in CHO cells by competition binding assay; type: cell-based
T1 sequence (Q99705 whole entry): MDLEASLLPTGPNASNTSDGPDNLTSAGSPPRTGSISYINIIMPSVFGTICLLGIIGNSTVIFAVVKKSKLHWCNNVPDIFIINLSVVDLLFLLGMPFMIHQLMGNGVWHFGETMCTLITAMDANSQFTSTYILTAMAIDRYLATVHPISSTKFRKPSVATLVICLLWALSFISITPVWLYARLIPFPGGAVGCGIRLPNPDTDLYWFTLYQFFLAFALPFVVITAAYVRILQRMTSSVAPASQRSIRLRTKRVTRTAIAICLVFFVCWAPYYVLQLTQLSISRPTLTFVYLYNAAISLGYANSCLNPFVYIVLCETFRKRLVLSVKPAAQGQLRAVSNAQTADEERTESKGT
Outline: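 Competition binding against [¹²⁵I]-MCH radioligand on membranes from CHO cells expressing human MCH1R; IC50 values are means of two experiments.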

[2] = target: T1, Melanin-concentrating hormone receptor 1; assay: Antagonist activity at human MCHR1 expressed in CHO cells assessed as inhibition of MCH-induced intracellular calcium release by FLIPR assay; type: functional, cell-based
Outline: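 Agonist-induced intracellular calcium release measured by FLIPR in CHO cells stably expressing human MCH1R; antagonism taken as inhibition of the MCH-evoked signal.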

[3] = target: Voltage-gated inwardly rectifying potassium channel KCNH2 (Homo sapiens, UniProt Q12809); assay: Displacement of [35S]N-[(4R)-10-[(2R)-6-cyano-1,2,3,4-tetrahydro-2-naphthyl]-3,4-dihydro-4-hydroxyspiro[2H-1-benzopyran-2,40-piperidin]-6-yl]methanesulfonamide from human ERG expressed in HEK293 cells
Sequence of Voltage-gated inwardly rectifying potassium channel KCNH2 (Q12809 whole entry): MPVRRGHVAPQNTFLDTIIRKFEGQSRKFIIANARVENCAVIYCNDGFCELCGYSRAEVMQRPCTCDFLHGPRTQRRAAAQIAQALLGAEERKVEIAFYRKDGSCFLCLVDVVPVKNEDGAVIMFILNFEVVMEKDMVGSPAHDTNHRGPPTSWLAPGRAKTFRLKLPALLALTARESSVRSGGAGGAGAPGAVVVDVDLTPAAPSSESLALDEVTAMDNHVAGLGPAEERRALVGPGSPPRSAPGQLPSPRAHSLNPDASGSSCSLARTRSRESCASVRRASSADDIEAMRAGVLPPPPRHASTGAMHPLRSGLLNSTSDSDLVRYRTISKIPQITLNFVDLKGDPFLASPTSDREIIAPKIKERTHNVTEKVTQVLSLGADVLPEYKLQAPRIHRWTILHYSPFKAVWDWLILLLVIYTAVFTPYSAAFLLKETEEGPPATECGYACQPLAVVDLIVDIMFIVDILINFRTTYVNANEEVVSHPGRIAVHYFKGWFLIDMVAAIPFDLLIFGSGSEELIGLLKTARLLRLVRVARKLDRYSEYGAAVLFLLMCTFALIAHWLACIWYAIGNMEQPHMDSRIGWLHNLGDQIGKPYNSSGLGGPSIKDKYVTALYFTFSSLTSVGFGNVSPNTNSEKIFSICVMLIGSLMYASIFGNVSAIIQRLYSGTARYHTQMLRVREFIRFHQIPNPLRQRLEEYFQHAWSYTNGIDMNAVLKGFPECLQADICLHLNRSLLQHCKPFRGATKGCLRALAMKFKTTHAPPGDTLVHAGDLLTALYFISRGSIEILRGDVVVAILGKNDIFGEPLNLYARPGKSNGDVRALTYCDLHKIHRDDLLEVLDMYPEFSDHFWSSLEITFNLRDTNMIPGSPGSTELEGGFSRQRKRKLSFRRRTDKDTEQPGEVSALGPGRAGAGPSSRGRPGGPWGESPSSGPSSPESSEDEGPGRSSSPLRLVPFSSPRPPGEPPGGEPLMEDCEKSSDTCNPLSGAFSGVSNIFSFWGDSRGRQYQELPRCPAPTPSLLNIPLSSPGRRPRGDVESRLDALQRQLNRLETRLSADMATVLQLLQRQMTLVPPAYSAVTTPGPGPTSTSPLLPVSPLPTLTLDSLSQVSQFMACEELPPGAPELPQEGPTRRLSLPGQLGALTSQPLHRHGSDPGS

Mus musculus [4] = assay: Suppression of spontaneous food intake in diet-induced obese C57BL/6 mouse model at 30 mg/kg, po after 24 hrs; type: functional
Outline: (§1)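 Established DIO mice on high-fat diet given a single oral dose (3, 10, 30 mg/kg) 1–2 h before dark onset, after recording daily intake and body weight; food intake measured 24 h post-dose versus vehicle group.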

Brain = assay: Drug level in Sprague-Dawley rat brain measured per gram of tissue at 10 mg/kg, po after 2 hrs; type: ADME, organism-based; set-up: dose 10 mg/kg, route oral; settings: in vivo
[5] = Drug level in Sprague-Dawley rat plasma at 10 mg/kg, po after 2 hrs; type: ADME, organism-based; set-up: dose 10 mg/kg, route oral; settings: read-out: Drug uptake
[6] = Ratio of drug level in brain to plasma in Sprague-Dawley rat plasma at 10 mg/kg, po after 2 hrs; type: ADME, organism-based; set-up: dose 10 mg/kg, route oral
Mus musculus [7] = assay: Suppression of spontaneous food intake in diet-induced obese C57BL/6 mouse model at 10 mg/kg, po after 24 hrs; type: functional; outline: as §1
Mus musculus [8] = assay: Antiobese effect in diet-induced obese C57BL/6 mouse model assessed as loss of body weight at 3 mg/kg, po QD for 1.5 months; type: functional
Outline: (§2)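 Established high-fat-fed DIO mice dosed orally once daily at 3, 10 or 30 mg/kg for 1.5 months, each dose given 1–2 h before dark period after daily food intake and body weight recording; body weight change at end of treatment versus vehicle controls, mean ± SEM.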

[9] = Drug level in Sprague-Dawley rat cerebrospinal fluid at 10 mg/kg, po after 2 hrs; type: ADME, organism-based; set-up: dose 10 mg/kg, route oral; settings: read-out: Drug uptake
Mus musculus [10] = assay: Suppression of spontaneous food intake in diet-induced obese C57BL/6 mouse model at 3 mg/kg, po after 24 hrs; type: functional; outline: as §1
Mus musculus [11] = assay: Antiobese effect in diet-induced obese C57BL/6 mouse model assessed as loss of body weight at 30 mg/kg, po QD for 1.5 months; type: functional; outline: as §2
Mus musculus [12] = assay: Suppression of spontaneous food intake in diet-induced obese C57BL/6 mouse model treated orally after 24 hrs; type: functional, organism-based; outline: as §1
Mus musculus [13] = assay: Suppression of spontaneous food intake in diet-induced obese C57BL/6 mouse model treated orally chronic administration QD for 1.5 months after 24 hrs; type: functional, organism-based
Mus musculus [14] = assay: Antiobese effect in diet-induced obese C57BL/6 mouse model assessed as loss of body weight at 10 mg/kg, po QD for 1.5 months; type: functional; outline: as §2

SMILES: O=c1cc(OCCOc2ccc(F)cc2)ccn1-c1ccc(OCCN2CCCC2)cc1
pIC50 [1]: 6.82

SMILES: O=c1cc(OCCc2ccc(F)cc2)ccn1-c1ccc(OCCN2CCCC2)cc1
pIC50 [1]: 6.19

SMILES: CCN(CC)CCN(C)c1ccc(-n2ccc(OCc3ccccc3)cc2=O)cc1
pIC50 [3]: 5.77
pIC50 [1]: 7.80

SMILES: CCN(CC)CCOc1ccc(-n2ccc(OCc3ccccc3)cc2=O)cc1
pIC50 [2]: 7.62
pIC50 [3]: 5.01
pIC50 [1]: 8.18

SMILES: CN1CCC(Oc2ccc(-n3ccc(OCc4ccccc4)cc3=O)cc2)C1 (stereo not given)
pIC50 [3]: < 5.00
pIC50 [1]: 7.74

SMILES: CC(CN(C)C)Oc1ccc(-n2ccc(OCc3ccccc3)cc2=O)cc1 (stereo not given)
pIC50 [1]: 7.29

SMILES: CN(C)CC1CCc2cc(NC(=O)c3ccc(-c4ccc(F)cc4)cc3)ccc2C1 (stereo not given)
Activity (Mus musculus [4]): Active

SMILES: CC(C)N(CCOc1ccc(-n2ccc(OCc3ccccc3)cc2=O)cc1)C(C)C
pIC50 [2]: 7.66
pIC50 [1]: 8.29

SMILES: CN(C)CC(C)(C)Oc1ccc(-n2ccc(OCc3ccccc3)cc2=O)cc1
pIC50 [1]: 6.74

SMILES: O=c1cc(-c2ccc(F)cc2)ccn1-c1ccc(OCCN2CCCCC2)cc1
pIC50 [1]: < 6.00

SMILES: O=c1cc(OCc2ccc(C(F)(F)F)cc2)ccn1-c1ccc(OCCN2CCCC2)cc1
pIC50 [2]: 7.31
pIC50 [1]: 8.17

SMILES: O=c1cc(Oc2ccc(F)cc2)ccn1-c1ccc(OCCN2CCCCC2)cc1
pIC50 [1]: < 6.00

SMILES: CCN(CC)CCN(C(=O)OC)c1ccc(-n2ccc(OCc3ccccc3)cc2=O)cc1
pIC50 [1]: < 6.00

SMILES: O=c1cc(OCc2ccc3ccccc3c2)ccn1-c1ccc(OCCN2CCCC2)cc1
pIC50 [2]: 6.76
pIC50 [1]: 8.11

SMILES: O=c1cc(OCc2ccc(F)cc2)ccn1-c1ccc(OCCN2CCCC2)cc1
Activity (Mus musculus [7]): 13%
Activity (Mus musculus [8]): 4%
concentration at 2 h [9]: 55 nM
Activity (Mus musculus [10]): 6%
Activity (Mus musculus [11]): 21%
pIC50 [2]: 7.64
Activity (Mus musculus [12]): Dose-dependent effect
Activity (Mus musculus [4]): 19%
Drug uptake (Brain): 2.4 nmol/g
Activity (Mus musculus [13]): Dose-dependent effect
Activity (Mus musculus [14]): 11%
concentration at 2 h [5]: 1000 nM
Kp at 2 h [6]: 2.4

SMILES: COc1ccc(COc2ccn(-c3ccc(OCCN4CCCC4)cc3)c(=O)c2)cc1
pIC50 [2]: 7.96

More lines, main results first:

pIC50 [2]: 7.47
pIC50 [1]: 7.62
SMILES: O=c1cc(OCc2ccccc2)ccn1-c1ccc(OCCN2CCOCC2)cc1
pIC50 [3]: < 5.00

pIC50 [2]: 7.74
SMILES: CN(C)CCOc1ccc(-n2ccc(OCc3ccccc3)cc2=O)cc1
pIC50 [3]: < 5.00

pIC50 [2]: 7.52
pIC50 [1]: 8.06
SMILES: O=c1cc(OCc2ccccc2F)ccn1-c1ccc(OCCN2CCCC2)cc1
pIC50 [3]: 5.37

pIC50 [2]: 7.66
pIC50 [1]: 8.23
SMILES: O=c1cc(OCc2cccc(F)c2)ccn1-c1ccc(OCCN2CCCC2)cc1

pIC50 [1]: 7.74
SMILES: CN1CCCCC1COc1ccc(-n2ccc(OCc3ccccc3)cc2=O)cc1 (stereo not given)

pIC50 [1]: 7.92
SMILES: O=c1cc(OCc2ccccc2Cl)ccn1-c1ccc(OCCN2CCCC2)cc1

pIC50 [2]: 7.72
Drug uptake (Brain): 0.76 nmol/g
concentration at 2 h [5]: 200 nM
Kp at 2 h [6]: 3.8
SMILES: O=c1cc(OCc2ccccc2)ccn1-c1ccc(OCCN2CCCCC2)cc1

pIC50 [2]: 7.64
pIC50 [1]: 7.92
SMILES: CN1CCCC1COc1ccc(-n2ccc(OCc3ccccc3)cc2=O)cc1 (stereo not given)

pIC50 [1]: 6.19
SMILES: O=c1cc(OCc2ccc(-c3ccccc3)cc2)ccn1-c1ccc(OCCN2CCCC2)cc1

concentration at 2 h [9]: 10 nM
pIC50 [2]: 7.77
pIC50 [1]: 8.85
Drug uptake (Brain): 1.67 nmol/g
concentration at 2 h [5]: 470 nM
Kp at 2 h [6]: 3.6
SMILES: O=c1cc(OCc2ccc(Cl)cc2)ccn1-c1ccc(OCCN2CCCC2)cc1
